ChEMBL document CHEMBL1131465, “Design, synthesis, and biological evaluation of conformationally constrained aci-reductone mimics of arachidonic acid” (J Med Chem, 1998)

Tests used:
[1] = biological target: T1, Prostaglandin G/H synthase 1 (Ovis aries) (UniProt P05979); experiment: Inhibition of Prostaglandin G/H synthase 1 isolated from ram (sheep) seminal vesicle at 300 uM; format: tissue-based
T1 sequence (whole entry): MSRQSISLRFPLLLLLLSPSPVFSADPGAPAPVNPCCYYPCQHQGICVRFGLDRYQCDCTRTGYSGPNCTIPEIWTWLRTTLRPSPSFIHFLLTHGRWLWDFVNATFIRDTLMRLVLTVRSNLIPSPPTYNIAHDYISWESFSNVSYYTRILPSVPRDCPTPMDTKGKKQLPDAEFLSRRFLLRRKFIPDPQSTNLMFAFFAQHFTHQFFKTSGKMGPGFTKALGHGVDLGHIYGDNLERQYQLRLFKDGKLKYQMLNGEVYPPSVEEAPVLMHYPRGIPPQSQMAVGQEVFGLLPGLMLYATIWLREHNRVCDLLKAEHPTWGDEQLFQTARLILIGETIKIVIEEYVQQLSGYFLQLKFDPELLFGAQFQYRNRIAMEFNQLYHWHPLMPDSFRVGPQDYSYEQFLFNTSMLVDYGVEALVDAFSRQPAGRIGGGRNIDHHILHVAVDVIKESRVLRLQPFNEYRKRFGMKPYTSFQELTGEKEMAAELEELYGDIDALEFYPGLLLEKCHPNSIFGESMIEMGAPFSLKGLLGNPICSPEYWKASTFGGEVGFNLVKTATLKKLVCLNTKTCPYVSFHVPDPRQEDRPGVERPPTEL

Cavia porcellus [2] = species on record: Cavia porcellus; experiment: (§1) Inhibition of CCl4 induced lipid peroxidation (LPO) of guinea pig hepatic microsomes at 300 uM concentration; format: functional; details: Liver
Procedure, shortened: (§2)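 Lipid peroxidation of polyunsaturated fatty acids in guinea pig liver microsomes was induced with CCl₄. Test compounds were used at 300 µM. Malondialdehyde (MDA) formation was quantified spectrophotometrically, and results are reported as percent inhibition.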

[3] = biological target: T2, Polyunsaturated fatty acid 5-lipoxygenase (Rattus norvegicus) (UniProt P12527); experiment: Inhibition of 5-lipoxygenase of rat basophilic leukemia cells at 30 uM; format: cell-based; details: RBL-1
T2 sequence (whole entry): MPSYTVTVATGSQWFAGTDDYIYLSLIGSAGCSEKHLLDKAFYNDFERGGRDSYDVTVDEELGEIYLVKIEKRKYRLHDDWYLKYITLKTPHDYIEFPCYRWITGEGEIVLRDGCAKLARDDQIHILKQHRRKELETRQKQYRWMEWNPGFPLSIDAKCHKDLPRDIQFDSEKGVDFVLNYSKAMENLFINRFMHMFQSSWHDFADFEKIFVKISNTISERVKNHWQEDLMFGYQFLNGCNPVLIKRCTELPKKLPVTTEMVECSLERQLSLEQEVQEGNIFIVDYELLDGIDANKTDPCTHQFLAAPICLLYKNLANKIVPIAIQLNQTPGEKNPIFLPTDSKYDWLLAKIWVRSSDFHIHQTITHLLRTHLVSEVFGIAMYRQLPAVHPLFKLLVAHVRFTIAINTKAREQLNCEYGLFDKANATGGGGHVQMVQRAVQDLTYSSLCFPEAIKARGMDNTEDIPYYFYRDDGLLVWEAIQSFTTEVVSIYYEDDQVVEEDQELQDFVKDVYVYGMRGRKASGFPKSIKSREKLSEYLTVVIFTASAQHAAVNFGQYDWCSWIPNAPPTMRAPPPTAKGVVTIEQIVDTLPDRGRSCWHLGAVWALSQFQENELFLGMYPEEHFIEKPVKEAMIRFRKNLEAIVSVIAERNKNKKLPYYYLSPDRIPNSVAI
Procedure, shortened: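 5-LO source was a crude enzyme preparation from broken rat basophilic leukemia (RBL-1) cells. Compounds were screened at a single concentration of 30 µM, and results are reported as percent inhibition.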

[4] = biological target: T3, Prostaglandin G/H synthase 2 (Ovis aries) (UniProt P79208); experiment: Inhibition of Prostaglandin G/H synthase 2 from sheep placenta at 300 uM
T3 sequence (whole entry): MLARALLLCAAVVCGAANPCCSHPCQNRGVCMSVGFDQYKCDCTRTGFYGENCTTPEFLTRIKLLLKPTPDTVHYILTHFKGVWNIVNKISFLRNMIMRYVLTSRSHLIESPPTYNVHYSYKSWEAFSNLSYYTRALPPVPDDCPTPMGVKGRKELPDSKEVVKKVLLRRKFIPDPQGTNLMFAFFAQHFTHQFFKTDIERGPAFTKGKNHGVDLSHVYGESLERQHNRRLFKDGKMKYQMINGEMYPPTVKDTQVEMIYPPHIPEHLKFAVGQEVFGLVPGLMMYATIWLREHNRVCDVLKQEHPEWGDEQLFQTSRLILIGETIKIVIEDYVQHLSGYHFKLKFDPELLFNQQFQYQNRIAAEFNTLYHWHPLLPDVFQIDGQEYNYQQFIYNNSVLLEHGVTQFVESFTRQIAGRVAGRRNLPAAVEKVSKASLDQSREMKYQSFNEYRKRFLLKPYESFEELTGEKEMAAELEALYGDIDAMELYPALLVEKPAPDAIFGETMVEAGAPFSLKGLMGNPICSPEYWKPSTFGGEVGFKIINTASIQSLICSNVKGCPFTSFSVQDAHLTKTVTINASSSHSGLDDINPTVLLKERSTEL

[5] = biological target: T4, Polyunsaturated fatty acid 5-lipoxygenase (Rattus norvegicus, UniProt P12527); experiment: Inhibitory activity against 5-lipoxygenase obtained from rat basophilic leukemia cells
T4 sequence (P12527 whole entry): T2 sequence (whole entry)
Procedure, shortened: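 IC50 was determined against 5-LO in a broken RBL-1 cell assay, using a crude enzyme preparation from rat basophilic leukemia cells.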

Cavia porcellus [6] = species on record: Cavia porcellus; experiment: as §1; format: functional; details: Liver; procedure, shortened: as §2; remark: listed apart in the source

Work on `CCCS(=O)(=O)Cc1ccccc1C#CCCC1OC(O)=C(O)C1=O` (stereo unspecified) yielded an inhibition [1] of 25%, an inhibition (Cavia porcellus [2]) of 60% and an inhibition [3] of 30%. For the same compound, the inhibition [4] was 12%.
With `CCC/C=C\Cc1ccccc1C#CCCC1OC(O)=C(O)C1=O` (stereo unspecified) the inhibition [1] was 55%, the inhibition (Cavia porcellus [2]) was 72% and the IC50 [5] was 0.4 µM. It also gave an inhibition [3] of 81% and an inhibition [4] of 28%.
In the case of `O=C1C(O)=C(O)OC1CCC#Cc1ccc(Cc2ccc(F)cc2)s1` (stereo unspecified), the IC50 [5] is reported as 0.16 µM and the inhibition [3] is reported as 100%.
Compound `Cc1ccccc1C#CCCC1OC(O)=C(O)C1=O` (stereo unspecified) has an inhibition [1] of 8%, an inhibition (Cavia porcellus [2]) of 59% and an inhibition [3] of 43%. The inhibition [4] was 18%.
Compound `C[C@H](C#Cc1ccc(Cc2ccc(F)cc2)s1)N(O)C(N)=O` [ATRELEUTON] has an IC50 [5] of 0.023 µM.
With `CC(=O)Oc1ccccc1C(=O)O` the inhibition [1] was 76%, the inhibition (Cavia porcellus [2]) was 4% and the inhibition [3] was 0%. The inhibition [4] was 0%.
For `CCCCS(=O)(=O)Nc1ccccc1C#CCCC1OC(O)=C(O)C1=O` (stereo unspecified), the inhibition [1] was 8%, the inhibition (Cavia porcellus [2]) was 75% and the inhibition [3] was 81%. It also gave an inhibition [4] of 23%.
`CCCSCc1ccccc1C#CCCC1OC(O)=C(O)C1=O` (stereo unspecified) was tested, and the inhibition [1] was 38%, the inhibition (Cavia porcellus [2]) was 72% and the inhibition [3] was 82%. For the same compound, the inhibition [4] was 20%.
`O=C1C(O)=C(O)OC1CCC#Cc1ccccc1CSc1ccccc1` (stereo unspecified) gave an inhibition [1] of 25%, an inhibition (Cavia porcellus [2]) of 61% and an IC50 [5] of 0.3 µM. For the same compound, the inhibition [3] was 100% and the inhibition [4] was 15%.
In the case of `CCC/C=C\Cc1ccccc1/C=C\CCC1OC(O)=C(O)C1=O` (stereo unspecified), the inhibition [1] is reported as 37%, the inhibition (Cavia porcellus [2]) is reported as 68% and the inhibition [3] is reported as 99%. For the same compound, the inhibition [4] was 28%.
For `CCCCCSCc1ccccc1C#CCCC1OC(O)=C(O)C1=O` (stereo unspecified), the inhibition [1] was 67%, the inhibition (Cavia porcellus [2]) was 62% and the inhibition [3] was 90%. It also gave an inhibition [4] of 45%.
Compound `O=C1C(O)=C(O)OC1CCC#Cc1ccccc1` (stereo unspecified) has an inhibition [1] of 5%, an inhibition (Cavia porcellus [2]) of 62% and an inhibition [3] of 58%. It also gave an inhibition [4] of 13%.
`Cc1c(C)c2c(c(C)c1O)CC[C@@](C)(CCC[C@H](C)CCC[C@H](C)CCCC(C)C)O2` [ALPHA-TOCOPHEROL] showed an IC50 (Cavia porcellus [6]) of 280 µM.
